Assay results from ChEMBL document CHEMBL3853298, “Total synthesis and in vitro bioevaluation of clavaminols A, C, H & deacetyl clavaminol H as potential chemotherapeutic and antibiofilm agents” (Eur J Med Chem, 2016).
pIC50: −log10 of the molar value. Converted amounts (≈) assume the structure as drawn. The source made the active and inactive calls. The rule behind the calls is not given here.

How the values were obtained:
[1] = Cytotoxicity against human DU145 cells assessed as cell growth inhibition by MTT assay; type: functional, cell-based; settings: DU-145
[2] = Cytotoxicity against human HeLa cells assessed as cell growth inhibition by MTT assay; type: functional, cell-based
[3] = Cytotoxicity against human MCF7 cells assessed as cell growth inhibition by MTT assay; type: functional, cell-based
Micrococcus luteus [4] = experiment: Antibacterial activity against Micrococcus luteus MTCC 2470 after 24 hrs by well diffusion method; type: functional; settings: MTCC 2470, 24 h
Method in brief: (§1)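 Bacteria spread (0.1 mL suspension) on Mueller-Hinton agar; 6.0 mm wells loaded with compound over a 250 to 0.48 per-well dose range, methanol as negative control. Incubated 24 h at 37 °C. MIC taken as the lowest concentration still giving an inhibition zone. Duplicates, mean reported.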

Staphylococcus aureus [5] = experiment: Antibacterial activity against Staphylococcus aureus MLS16 MTCC 2940 after 24 hrs by well diffusion method; type: functional; settings: MLS16 MTCC 2940, 24 h; method in brief: as §1
Raoultella planticola = experiment: Antibacterial activity against Klebsiella planticola MTCC 530 after 24 hrs by well diffusion method; type: functional; settings: MTCC 530, 24 h; method in brief: as §1
Escherichia coli [6] = experiment: Antibacterial activity against Escherichia coli MTCC 739 after 24 hrs by well diffusion method; type: functional; settings: MTCC 739, 24 h; method in brief: as §1
Pseudomonas aeruginosa [7] = experiment: Antibacterial activity against Pseudomonas aeruginosa MTCC 2453 after 24 hrs by well diffusion method; type: functional; settings: MTCC 2453, 24 h; method in brief: as §1
Candida albicans [8] = experiment: Antifungal activity against Candida albicans MTCC 1637 after 24 hrs by well diffusion method; type: functional; settings: MTCC 1637, 24 h
Method in brief: (§2)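 Candida/Issatchenkia lawns (0.1 mL suspension) on Mueller-Hinton agar; 6.0 mm bored wells receive compound across a 250 to 0.48 per-well dose range, methanol as negative control. Plates kept 24 h at 30 °C. MIC is the lowest concentration producing a visible inhibition zone. Duplicate runs, mean values.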

Candida albicans [9] = experiment: Antifungal activity against Candida albicans MTCC 3017 after 24 hrs by well diffusion method; type: functional; settings: MTCC 3017, 24 h; method in brief: as §2
Candida albicans [10] = experiment: Antifungal activity against Candida albicans MTCC 3958 after 24 hrs by well diffusion method; type: functional; settings: MTCC 3958, 24 h; method in brief: as §2
Candida albicans [11] = experiment: Antifungal activity against Candida albicans MTCC 7315 after 24 hrs by well diffusion method; type: functional; settings: MTCC 7315, 24 h; method in brief: as §2
[12] = Antifungal activity against Candida parapsilosis MTCC 1744 after 24 hrs by well diffusion method; type: functional; method in brief: as §2
[Candida] aaseri [13] = Antifungal activity against Candida aaseri MTCC 1962 after 24 hrs by well diffusion method; type: functional; settings: Yamadazyma aaseri, MTCC 1962, 24 h; method in brief: as §2
[14] = Antifungal activity against Candida glabrata MTCC 3019 after 24 hrs by well diffusion method; type: functional; settings: Nakaseomyces glabratus; method in brief: as §2
Staphylococcus aureus [15] = experiment: Bactericidal activity against Staphylococcus aureus MTCC 96 after 24 hrs; type: functional; settings: MTCC 96, 24 h
Method in brief: (§3)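 Broth macrodilution in Mueller Hinton broth, compound serially diluted from 150 down to 0. Overnight bacterial culture added to a final 1.5 × 10^8 CFU/mL (0.5 McFarland), 24 h at 37 °C. Suspension then subcultured onto Mueller Hinton agar for 24 h at 37 °C. MBC is the lowest concentration killing the strain. Duplicates.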

Staphylococcus aureus [16] = experiment: Bactericidal activity against Staphylococcus aureus MLS16 MTCC 2940 after 24 hrs; type: functional; settings: MLS16 MTCC 2940, 24 h; method in brief: as §3
Micrococcus luteus [17] = experiment: Bactericidal activity against Micrococcus luteus MTCC 2470 after 24 hrs; type: functional; settings: MTCC 2470, 24 h; method in brief: as §3
Escherichia coli [18] = experiment: Bactericidal activity against Escherichia coli MTCC 739 after 24 hrs; type: functional; settings: MTCC 739, 24 h; method in brief: as §3
Pseudomonas aeruginosa [19] = experiment: Bactericidal activity against Pseudomonas aeruginosa MTCC 2453 after 24 hrs; type: functional; settings: MTCC 2453, 24 h; method in brief: as §3
Candida albicans [20] = experiment: Fungicidal activity against Candida albicans MTCC 183 after 24 hrs; type: functional; settings: MTCC 183, 24 h
Method in brief: (§4)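 Candida grown overnight in Mueller Hinton broth. Compound serially diluted in the same broth from 150 to 0 and inoculated to a final 1.5 × 10^8 CFU/mL (0.5 McFarland), then 24 h at 37 °C. Tube contents plated onto Mueller Hinton agar for 24 h at 37 °C. MFC is the lowest concentration killing the yeast. Duplicates.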

Candida albicans [21] = experiment: Fungicidal activity against Candida albicans MTCC 227 after 24 hrs; type: functional; settings: MTCC 227, 24 h; method in brief: as §4
Candida albicans [22] = experiment: Fungicidal activity against Candida albicans MTCC 1637 after 24 hrs; type: functional; settings: MTCC 1637, 24 h; method in brief: as §4
Candida albicans [23] = experiment: Fungicidal activity against Candida albicans MTCC 3017 after 24 hrs; type: functional; settings: MTCC 3017, 24 h; method in brief: as §4
Candida albicans [24] = experiment: Fungicidal activity against Candida albicans MTCC 3958 after 24 hrs; type: functional; settings: MTCC 3958, 24 h; method in brief: as §4
Candida albicans [25] = experiment: Fungicidal activity against Candida albicans MTCC 4748 after 24 hrs; type: functional; settings: MTCC 4748, 24 h; method in brief: as §4
Candida albicans [26] = experiment: Fungicidal activity against Candida albicans MTCC 7315 after 24 hrs; type: functional; settings: MTCC 7315, 24 h; method in brief: as §4
[Candida] aaseri [27] = Fungicidal activity against Candida aaseri MTCC 1962 after 24 hrs; type: functional; settings: Yamadazyma aaseri, MTCC 1962, 24 h; method in brief: as §4
Nakaseomyces glabratus = experiment: Fungicidal activity against Candida glabrata MTCC 3019 after 24 hrs; type: functional; settings: MTCC 3019, 24 h; method in brief: as §4
Pichia kudriavzevii = experiment: Fungicidal activity against Candida krusei MTCC 3020 after 24 hrs; type: functional; settings: MTCC 3020, 24 h
Method in brief: (§5)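 Broth dilution in Mueller Hinton broth with serial compound concentrations from […]. Overnight Candida cultures added to a final 1.5 × 10^8 CFU/mL (0.5 McFarland). Incubated 24 h at 37 °C, then 10 µL of each tube plated on Mueller Hinton agar for 24 h at 37 °C. MFC taken as the lowest concentration that kills the strain. Run in duplicate.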

Pichia sporocuriosa = experiment: Fungicidal activity against Issatchenkia hanoiensis MTCC 4755 after 24 hrs; type: functional; settings: MTCC 4755, 24 h; method in brief: as §5
Staphylococcus aureus [28] = experiment: Antibiofilm activity against Staphylococcus aureus MTCC 96 incubated for 24 hrs under static condition by crystal violet staining-based assay; type: functional
Method in brief: (§6)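 Strains grown overnight in tryptone soy broth with 0.5% glucose. Compound (250 to 0) mixed with inoculum at 5 × 10^5 CFU/mL in polystyrene microtiter plates. Non-adherent cells washed off with PBS; wells stained with 0.1% crystal violet, dye solubilised in 95% ethanol, absorbance read at 540 nm. IC50 for 50% biofilm inhibition taken from dose-response curves. Triplicates, mean ± S.D.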

Staphylococcus aureus [29] = experiment: Antibiofilm activity against Staphylococcus aureus MLS16 MTCC 2940 incubated for 24 hrs under static condition by crystal violet staining-based assay; type: functional; method in brief: as §6
Micrococcus luteus [30] = experiment: Antibiofilm activity against Micrococcus luteus MTCC 2470 incubated for 24 hrs under static condition by crystal violet staining-based assay; type: functional; method in brief: as §6
Escherichia coli [31] = experiment: Antibiofilm activity against Escherichia coli MTCC 739 incubated for 24 hrs under static condition by crystal violet staining-based assay; type: functional; method in brief: as §6
Pseudomonas aeruginosa [32] = experiment: Antibiofilm activity against Pseudomonas aeruginosa MTCC 2453 incubated for 24 hrs under static condition by crystal violet staining-based assay; type: functional; method in brief: as §6
Micrococcus luteus [33] = experiment: Induction of intracellular ROS accumulation in Micrococcus luteus MTCC 2470 sessile biofilm cells at 2 to 4 ug/ml after 24 hrs by DCFH-DA staining-based assay; type: functional, cell-based
Method in brief: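 Intracellular ROS was measured in M. luteus MTCC 2470 biofilms grown in 24-well plates. Mature biofilms were treated and incubated 24 h at 30 °C together with […] DCFH-DA. Well contents were centrifuged at 5000 × g for 10 min. Fluorescence (ex 485/em 535 nm) was read separately for supernatant and for sessile cells resuspended in PBS. Triplicate, mean ± S.D.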

## CCCCCCCCC[C@H](O)[C@@H](C)N [CLAVAMINOL A]
[1]
  pIC50: 4.97
[2]
  pIC50: 4.81
[3]
  pIC50: 4.74
Micrococcus luteus [4]
  MIC: 1.9 µg/mL (≈ 9.44 µM)
Staphylococcus aureus [5]
  MIC: 3.9 µg/mL (≈ 19.4 µM)
Raoultella planticola
  MIC: 15.6 µg/mL (≈ 77.5 µM)
Escherichia coli [6]
  MIC: 7.8 µg/mL (≈ 38.7 µM)
Pseudomonas aeruginosa [7]
  MIC: 7.8 µg/mL (≈ 38.7 µM)
Candida albicans [8]
  MIC: 31.2 µg/mL (≈ 155 µM)
Candida albicans [9]
  MIC: 15.6 µg/mL (≈ 77.5 µM)
Candida albicans [10]
  MIC: 31.2 µg/mL (≈ 155 µM)
Candida albicans [11]
  MIC: 15.6 µg/mL (≈ 77.5 µM)
[12]
  MIC: 31.2 µg/mL (≈ 155 µM)
[Candida] aaseri [13]
  MIC: 62.5 µg/mL (≈ 310 µM)
[14]
  MIC: 15.6 µg/mL (≈ 77.5 µM)
Staphylococcus aureus [15]
  MBC: 15.6 µg/mL (≈ 77.5 µM)
Staphylococcus aureus [16]
  MBC: 7.8 µg/mL (≈ 38.7 µM)
Micrococcus luteus [17]
  MBC: 7.8 µg/mL (≈ 38.7 µM)
Escherichia coli [18]
  MBC: 15.6 µg/mL (≈ 77.5 µM)
Pseudomonas aeruginosa [19]
  MBC: 15.6 µg/mL (≈ 77.5 µM)
Candida albicans [20]
  MFC: 62.5 µg/mL (≈ 310 µM)
Candida albicans [21]
  MFC: 31.2 µg/mL (≈ 155 µM)
Candida albicans [22]
  MFC: 62.5 µg/mL (≈ 310 µM)
Candida albicans [23]
  MFC: 31.2 µg/mL (≈ 155 µM)
Candida albicans [24]
  MFC: 62.5 µg/mL (≈ 310 µM)
Candida albicans [25]
  MFC: 62.5 µg/mL (≈ 310 µM)
Candida albicans [26]
  MFC: 31.2 µg/mL (≈ 155 µM)
[Candida] aaseri [27]
  MFC: 62.5 µg/mL (≈ 310 µM)
Nakaseomyces glabratus
  MFC: 31.2 µg/mL (≈ 155 µM)
Pichia kudriavzevii
  MFC: 15.6 µg/mL (≈ 77.5 µM)
Pichia sporocuriosa
  MFC: 62.5 µg/mL (≈ 310 µM)
Staphylococcus aureus [28]
  IC50: 4.2 µg/mL (≈ 20.9 µM)
Staphylococcus aureus [29]
  IC50: 2.2 µg/mL (≈ 10.9 µM)
Micrococcus luteus [30]
  IC50: 0.8 µg/mL (≈ 3.97 µM)
Escherichia coli [31]
  INH: 5.2 µg/mL
Pseudomonas aeruginosa [32]
  INH: 3.6 µg/mL
Micrococcus luteus [33]
  Activity: Active
